Experimental data collected from several papers.
Each line is one published result; the experiments were not run side by side.
Matrix: plasma

CCOC(=O)[C@@]12C[C@@H]1[C@@H](n1ccc3c(NC)nc(C#Cc4ccc(Cl)s4)nc31)[C@H](O)[C@@H]2O  AUC(0-t) (male Sprague-Dawley rat; oral; 10 mg/kg): 361 ng·h/mL
Cc1c(-c2ccccc2)cccc1N1C(=O)c2cc(CN[C@H](C(=O)O)C(C)O)c(OCc3cccc(C#N)c3)cc2C1=O (stereo partly shown)  AUC(0-t) (Sprague-Dawley rat; oral; 50 mg/kg): 75 ng·h/mL
CCc1cc(OC)c2nccc(N3CCc4c(cc(Cn5ccnc5)cc4-c4cn(C)nc4C(F)(F)F)C3=O)c2c1  AUC(0-t) (male Sprague-Dawley rat; intravenous; 3 mg/kg): 952 ng·h/mL
O=C(Nc1cc(F)c(F)c(F)c1)c1ccc(F)c(S(=O)(=O)NCc2cccc(B(O)O)c2)c1  AUC(0-t) (male Sprague-Dawley rat; intravenous; 2 mg/kg): 242 ng·h/mL
COc1ccc2c(Cc3ccccc3F)c3n(c(=O)c2c1OC)CCc1cc2c(cc1-3)OCO2  AUC(0-t) (rat; intravenous; 5 mg/kg): 22700 ng·h/mL
COc1nc(-c2cc(C)c(N[C@@H](C)c3cc(F)cc(F)c3)nn2)ccc1-n1cnc(C)c1  AUC(0-t) (male Sprague-Dawley rat; intravenous; 1 mg/kg; single dose): 6350 ng·h/mL
Cc1nc(-c2cnc(NC(C)C)n(C)c2=O)ccc1Oc1ccnc(-c2cnn(C)c2)c1  AUC(0-t) (male Sprague-Dawley rat; intravenous; 1 mg/kg): 21500 ng·h/mL
COc1ccc2c(Cc3ccccc3F)c3[n+](cc2c1OC)CCc1cc2c(cc1-3)OCO2.[Br-]  AUC(0-t) (rat; intravenous; 5 mg/kg): 113 ng·h/mL
N#Cc1ccc(Nc2nc(N)cc(Oc3c(F)cc(-c4ccc(C#N)cc4)cc3F)n2)cc1  AUC(0-t) (Sprague-Dawley rat; intravenous; 1 mg/kg): 302 ng·h/mL
CNCc1cc(-c2ccccc2F)n(S(=O)(=O)c2cccnc2)c1  AUC(0-t) (Sprague-Dawley rat; oral; 10 mg/kg): 643 ng·h/mL
CCc1cc(C(=O)NC)c2nccc(N3CCc4c(cc(Cn5ccnc5)cc4-c4cn(C)nc4C(F)(F)F)C3=O)c2c1  AUC(0-t) (male Sprague-Dawley rat; oral; 50 mg/kg; single dose): 11100 ng·h/mL
C=CC(=O)N1CC2CC(n3nc(-c4ccc(C(=O)Nc5ccccn5)cc4)c4c(N)ncnc43)CC2C1 (stereo not shown)  AUC(0-t) (male Wistar rat; oral; 100 mg/kg): 13200 ng·h/mL
COc1ccc(C(C)=O)c(O)c1  AUC(0-t) (male Sprague-Dawley rat; oral; 100 mg/kg): 33600 ng·h/mL
